# High-throughput results (PubChem)
# ABCB6 inh MLPCN: inhibitors of human ABC transporter ABCB6; Q9NP58; K562-ABCB6 porphyrin accumulation, flow cytometry, 1 h; hits give low values; fluorescence ratio to DMSO, % at 10 µM; 360,000 compounds, 0.19% hits;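 active = fluorescence ratio to DMSO below 75%, the collection mean minus 3 SD; inconclusive = too few cells collected in the well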;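 also: signal is porphyrin accumulated inside mitochondria; 100% equals median channel fluorescence of DMSO control wells; lower ratio means ABCB6 inhibition with less porphyrin fluorescence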
# XiGFP reactiv: reactivates the inactive X chromosome in mouse fibroblasts; XiGFP mouse fibroblasts, % GFP-positive cells imaging, 3 d; cells co-treated with 5-aza-dC sensitizer; scaled so ellipticine positive control = 100%; AID 743238; activation, % at 7.58 µM; 360,000 compounds, 0.055% hits;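 active = mean normalized replicate activation at least 10% and every replicate at or above 10%; inconclusive = only one of the two criteria met; inactive = mean below 10% and not all replicates reach 10%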;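 also: 0% = median of on-plate neutral control wells and 100% = ellipticine 6 µM median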
#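 System: 68-5-11 XiGFP fibroblast line; Timing: 3 days compound exposure; Compound dosing: one concentration, pinned; Benchmarks: positive control ellipticine, 6 µM final; Buffer or medium: DMEM containing 5-aza-dC.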
# Myeloid diff MLP: compounds promoting myeloid differentiation. calls only at 10 µM. ER-HoxA9 myeloid progenitors, lysozyme-GFP differentiation, flow cytometry. 360,000 compounds, 1% hits. AID 624256;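 active = normalized GFP-positive differentiation at or above the plate's own cutoff, the solvent-only control mean plus 3 SD; inconclusive = no clear call, values can overlap the other calls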;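 also: cells exposed to compound for four days before flow analysis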
# Myeloid diff CP1: promotes myeloid progenitor differentiation | 2,300 compounds, 2% hits | shares compounds with Myeloid diff MLP | calls only | ER-HoxA9 myeloid progenitors, GFP/Mac1 double-positive flow;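 active = share of green or green-and-red cells above 9 and 9% in run 1 or 4 and 3% in run 2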
# GFP autofluor: counter-screen for myeloid differentiation promoters: compound fluorescence. shares compounds with Myeloid diff MLP. ER-HoxA9 myeloid progenitors, no estrogen, GFP autofluorescence flow cytometry; vehicle wells 0%, positive control 100%. fluorescence response, % (no concentration beside the values). 2,300 compounds, 7.4% hits;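 active = over 5% cells positive for green fluorescent reporter, or over 2% positive for both it and APC stain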;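 also: range taken on the double positive population between DMSO and positive control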
# * hit, by the source's call; i = inactive; ? = inconclusive; nt = no result shown; + = active, no number. The entries come from a sample that favours hits as a whole.
SMILES,ABCB6 inh MLPCN,XiGFP reactiv,Myeloid diff MLP,Myeloid diff CP1,GFP autofluor
CCOc1ccc(N=c2scc(-c3ccccc3)n2CCO)cc1,92,nt,i,nt,nt
O=C(NCc1ccccc1)c1ccc(C(=O)NCc2ccccc2)cc1,87,0,i,nt,nt
Cc1noc(C)c1NC(=O)Nc1ccc2c(c1)C(=O)N([C@H](C)CO)C[C@H](C)[C@@H](CN(C)Cc1ccc3c(c1)OCO3)O2,nt,0,nt,nt,nt
CNc1ccc([N+](=O)[O-])cc1-c1nc2ccccc2[nH]c1=O,100,0,+,i,0
O=C(CN1C(=O)C2CCCCC2C1=O)N1CCN(c2ccc(F)cc2)CC1 (stereo not given),99,0,+,i,0
c1ccc2cc(C3OCC4(CCCC4)CO3)ccc2c1,95,0,i,nt,nt
C/C=C/c1cccc(-c2nc(C(=O)NCCN3CCCCC3)cc3c2[C@H](CCO)N([S@@](=O)C(C)(C)C)C3)c1,nt,0,nt,nt,nt
COc1ccc(OC)c(S(=O)(=O)N2CCC(C(=O)NCc3ccccc3OC)CC2)c1,101,nt,i,nt,nt
O=C(NC1CC1)c1sc2cc(Cl)ccc2c1Cl,100,0,i,nt,nt
CC(=O)N(C)C[C@@H]1Oc2ncc(-c3cccc(C#N)c3)cc2C(=O)N([C@H](C)CO)C[C@H]1C,nt,0,nt,nt,nt
COc1ccc(S(=O)(=O)N(C)C[C@H]2Oc3ccc(NC(=O)C4CCCCC4)cc3CC(=O)N([C@H](C)CO)C[C@H]2C)cc1,nt,0,nt,nt,nt
Cn1c(CN2CCN(C(=O)c3ccccc3Cl)CC2)nc2cc([N+](=O)[O-])ccc21,103,0,i,nt,nt
CCS(=O)(=O)CCSc1nc(C)cc(C)c1C#N,82,nt,i,nt,nt
O=C(CC12CC3CC(CC(C3)C1)C2)NCCN1CCOCC1,103,nt,i,nt,nt
CCOC(=O)SC1=N/C(=C\c2ccc(N(C)C)cc2)C(=O)S1,108,nt,i,i,1
Cc1c(NC(=O)C(C)OC(=O)c2cccs2)c(=O)n(-c2ccccc2)n1C (stereo not given),99,0,i,nt,nt
Oc1ccc(-c2cnc3c(Nc4cccc(OC(F)(F)C(F)F)c4)nccn23)cc1,89,0,+,i,0
O=C(C[C@H]1CC[C@H](NC(=O)C2CC2)[C@H](CO)O1)NCCCN1CCOCC1,nt,0,nt,nt,nt
CC(C)(C)c1ccc(CC(=O)N2CCC2(C)C(=O)NS(=O)(=O)c2cccc(OC(F)F)c2)cc1 (stereo not given),97,0,i,nt,nt
CCCNC(=O)Nc1ccc2c(c1)OC[C@@H](C)N(Cc1ccccn1)C[C@H](C)[C@@H](OC)CN(C)C2=O,nt,0,nt,nt,nt
CC(C)NC(=O)Nc1cccc2c1O[C@H](CN(C)Cc1ccc3c(c1)OCO3)[C@@H](C)CN([C@H](C)CO)C2=O,nt,0,nt,nt,nt
Nc1ccc(NC(=O)c2ccccc2)c2c1C(=O)c1ccccc1C2=O,131,nt,i,i,0
CN1[C@H](C(=O)NCc2ccc(F)cc2)[C@@H](CO)[C@@H]2Cn3c(ccc(-c4ccccc4F)c3=O)[C@@H]21,nt,0,nt,nt,nt
COCCNC(=O)C[C@H]1C=C[C@@H](NC(=O)NC2CCCC2)[C@H](CO)O1,nt,1,nt,nt,nt
Cc1cccc(NC(=S)NCC23C=CC(O2)C2C(=O)N(c4ccc(Cl)cc4)C(=O)C23)c1 (stereo not given),95,0,+,i,1
SMILES,ABCB6 inh MLPCN,XiGFP reactiv,Myeloid diff MLP,Myeloid diff CP1,GFP autofluor
O=C(Nc1ncccc1O)c1ccc(NS(=O)(=O)c2ccc3[nH]c(=O)[nH]c3c2)cc1,95,0,i,nt,nt
Cc1noc(C)c1S(=O)(=O)Nc1ccc2c(c1)C(=O)N([C@@H](C)CO)C[C@@H](C)[C@@H](CN(C)Cc1ccc3c(c1)OCO3)OCCCC[C@H](C)O2,nt,0,nt,nt,nt
COCC(=O)N(C[C@H]1N[C@H](CO)[C@@H]1c1ccc(C2=CCCC2)cc1)C(C)C,nt,0,nt,nt,nt
COc1ccc(Cn2nnnc2CN2CCc3ccccc32)cc1,108,nt,+,i,3
O=C(NCC1CCCO1)c1ccc(NS(=O)(=O)c2cccc([N+](=O)[O-])c2)cc1 (stereo not given),98,0,i,nt,nt
CO[C@H]1CN(C)C(=O)c2cc(NC(=O)C3CC3)ccc2OC[C@@H](C)N(C(=O)CN2CCOCC2)C[C@H]1C,nt,0,nt,nt,nt
O=C(COc1ccc2ccc(=O)oc2c1)NC1CCCC1,99,0,+,i,0
COc1ccc(NC(=O)c2cc(-c3ccc(F)cc3OC)n[nH]2)cc1OC,100,0,i,nt,nt
CC(=O)N1c2ccc(S(=O)(=O)NCCc3ccccc3)cc2CC1C (stereo not given),102,0,i,nt,nt
COc1cccc(S(=O)(=O)N2C[C@H](O)COC[C@@H]3O[C@H](CC(=O)N4CCOCC4)CC[C@H]32)c1,nt,0,nt,nt,nt
COc1ccc(CN2c3c(Br)cccc3C(=O)CS2(=O)=O)cc1,97,nt,+,i,0
C[C@@H]1CN([C@H](C)CO)S(=O)(=O)c2ccc(C#CCN(C)C)cc2O[C@H]1CN(C)C,nt,0,nt,nt,nt
NC(=S)N/N=C/c1ccc(-c2ccc([N+](=O)[O-])cc2)o1,113,1,i,i,3
COc1ccccc1Cc1c(C(C)(C)C)nc2c3ccccc3ccn12,102,0,+,i,0
Cc1ccc(-n2c(O)c(C=Nc3ccccc3-c3n[nH]c(=S)[nH]c3=O)c3ccccc3c2=O)cc1C,99,0,i,i,0
Cc1ccc(-n2nnnc2CNC(=O)c2ccc(Br)o2)cc1C,93,0,i,nt,nt
CN(C)c1ccc2c(c1)[C@@H]1C[C@H](CC(=O)NCc3ccccc3)O[C@@H](CO)[C@@H]1O2,nt,0,nt,nt,nt
Nc1nsc2ccccc12,100,nt,i,nt,nt
CCCC(=O)NC(=S)Nc1ccc(N2CCOCC2)c(Cl)c1,115,0,i,i,0
COc1ccc(Oc2nc(-c3ccccn3)ncc2OC)cc1,94,0,i,nt,nt
Cc1csc(=O)n1CC(=O)OCC(=O)NNC(=O)c1ccc([N+](=O)[O-])cc1,104,0,+,i,0
Cc1ccc(NC(=O)CSC2=NN3CCCC(=O)N=C3S2)c(C)c1,104,0,i,nt,nt
Cn1c(=O)c2c(SCC(=O)c3ccccc3)nc(C3CC3)nc2n(C)c1=O,101,nt,i,i,0
CCNC(=O)[C@@H]1[C@@H](CO)[C@@H]2Cn3c(ccc(-c4ccc(OC)cc4)c3=O)[C@@H]2N1Cc1nccs1,nt,0,nt,nt,nt
O=C(NN1C(=O)c2ccccc2NC1c1ccco1)c1ccccc1 (stereo not given),97,0,+,i,0
O=C(NCC1CC1)[C@@H]1[C@@H](CO)[C@@H]2Cn3c(ccc(-c4cccc(F)c4)c3=O)[C@@H]2N1CC1CCOCC1,nt,0,nt,nt,nt
CC[N+](C)(CC)CCC(c1ccccc1)C1CCCCC1 (stereo not given),110,0,i,i,0
CCc1ccc(/C=C/c2c[nH]c3ccccc23)[n+](CC)c1,118,1,+,i,7.0*
Cc1ccc(S(=O)(=O)c2nc(S(C)(=O)=O)sc2N2CCCCCC2)cc1,76,0,i,nt,nt
